This passage reports IC50 and Ki results from ChEMBL document CHEMBL4184143 (J Med Chem, 2017).

Bounds are passed on as bounds.

Assay [1] relates to MV4-11. Nature of the assay: Growth inhibition of human MV4-11 cells after 4 days by WST-8 assay. The note with it: MV4-11, 96 h. It counts as functional, cell-based. (In general: Tetrazolium assays rely on reduction of a dye to a coloured formazan, in cell work by metabolically active cells.)
The target of assay [2] is T1, Bromodomain-containing protein 4 (Homo sapiens, UniProt O60885). Put plainly: Inhibition of FAM-labeled ZBA248 binding to recombinant human N-terminal His6-tagged BRD4 bromodomain 2 (333 to 460 residues) expressed in Rosetta2 DE3 cells after 30 mins by Flourescence polarization assay. It counts as biochemical.
Assay [3] relates to MOLM-13. Nature of the assay: Growth inhibition of human MOLM13 cells after 4 days by WST-8 assay. The assay is classed as functional, cell-based. Particulars: MOLM-13, 96 h. The gist of the method:
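MOLM-13 leukemia cells were seeded at 10,000 cells/well and exposed to serially diluted compound for 4 days. Signal was normalized to DMSO controls, and IC50 was fitted by nonlinear regression.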

Assay [4] has as its target T1, Bromodomain-containing protein 4. Nature of the assay: Inhibition of FAM-labeled ZBA248 binding to recombinant human N-terminal His6-tagged BRD4 bromodomain 1 (44 to 168 residues) expressed in Rosetta2 DE3 cells after 30 mins by Flourescence polarization assay. It counts as biochemical.

For `COc1cc2c(cc1-c1c(C)noc1C)[nH]c1nc(C)nc(-c3cnc4ccccc4c3)c12`, the half-inhibitory concentration (IC50) was found to be 423 nM in assay [1], 128 nM in assay [2], 716 nM in assay [3] and 397 nM in assay [4]. Moreover, the inhibition constant Ki in assay [2] was found to be 42.6 nM; in assay [4], 136 nM.
Regarding `COc1cc2c(cc1-c1c(C)noc1C)[nH]c1ncnc(-c3c(C)oc4ccccc34)c12`, the IC50 in assay [1] turned out to be 29 nM; in assay [2] it was 12.2 nM; in assay [3], 380 nM; in assay [4], 32.4 nM. In addition, the Ki in assay [2] came out at 2.8 nM; in assay [4], 9.3 nM.
For the compound `COc1cc2c(cc1-c1c(C)noc1C)[nH]c1ncnc(-n3cnc4ccccc43)c12`, the IC50 in assay [1] is 15 nM; in assay [2], 9.4 nM; in assay [3], 262 nM; in assay [4] it was 29.4 nM. The Ki is 2.8 nM in assay [2] and 9.9 nM in assay [4].
Take `COc1cc2c(cc1-c1c(C)noc1C)[nH]c1nc(C)nc(-c3cccc4cnccc34)c12`: the IC50 was 295 nM in assay [1], 436 nM in assay [2], 656 nM in assay [3] and 451 nM in assay [4]. Moreover, the inhibition constant Ki in assay [2] is 146 nM; in assay [4] it was 139 nM.
Turning to `COc1cc2c(cc1-c1c(C)noc1C)[nH]c1ncnc(-c3ccoc3)c12`, the IC50 was 2860 nM in assay [1], 180 nM in assay [2], greater than 10000 nM in assay [3] and 155 nM in assay [4]. Further, the results for the Ki in assay [2] and in assay [4] were 56.4 nM and 44.3 nM, respectively.
Consider `COc1cc2c(cc1-c1c(C)noc1C)[nH]c1ncnc(-c3nn(C)c4ccccc34)c12`, for which the IC50 in assay [1] is greater than 10000 nM; in assay [2] it was 74.9 nM; in assay [3], greater than 10000 nM; in assay [4] it was 147 nM. In addition, the Ki in assay [2] was determined as 22.5 nM; in assay [4] it was 85.1 nM.
With `COc1cc2c(cc1-c1c(C)noc1C)[nH]c1ncnc(-c3c(C)n[nH]c3C)c12`, the IC50 in assay [1] stood at 99 nM; in assay [2], 63.5 nM; in assay [3], 233 nM; in assay [4], 51.7 nM. For the same compound, the inhibition constant (Ki) in assay [2] is 20.2 nM; in assay [4], 19.7 nM.
In the case of `COc1cc2c(cc1-c1c(C)noc1C)[nH]c1ncnc(-c3cn[nH]c3)c12`, in assay [2], the IC50 came out at 199 nM and the Ki is 57 nM. In addition, in assay [4], the IC50 stood at 393 nM and the Ki amounted to 131 nM.
As for `COc1cc2c(cc1-c1c(C)noc1C)[nH]c1ncnc(-c3c(C)noc3C)c12`, the IC50 is 182 nM in assay [1], 164 nM in assay [2], 709 nM in assay [3] and 102 nM in assay [4]. Further, the inhibitory constant (Ki) stood at 68.7 nM in assay [2] and 41.2 nM in assay [4].
On to `COc1cc2c(cc1-c1c(C)noc1C)[nH]c1ncnc(-n3ccnc3)c12`, for which the IC50 in assay [1] was found to be 1060 nM; in assay [2] it was 1140 nM; in assay [3] it was 9270 nM; in assay [4], 1460 nM. The values for the Ki in assay [2] and in assay [4] were 335 nM and 456 nM, respectively.
For the compound `COc1cc2c(cc1-c1c(C)noc1C)[nH]c1ncnc(-c3c[nH]c4ccccc34)c12`, the IC50 in assay [1] worked out at 57 nM; in assay [2] it was 5.5 nM; in assay [3], 205 nM; in assay [4], 20.3 nM. The Ki stood at 1.1 nM in assay [2] and 4.9 nM in assay [4].
With `COc1cc2c(cc1-c1c(C)noc1C)[nH]c1ncnc(-c3c[nH]c4cnccc34)c12`, the IC50 in assay [1] was determined as 190 nM; in assay [2] it was 22.7 nM; in assay [3], 489 nM; in assay [4] it was 11.6 nM. Besides, the Ki was 7.1 nM in assay [2] and 7 nM in assay [4].
With `COc1cc2c(cc1-c1c(C)noc1C)[nH]c1nc(C)nc(-c3cncc4ccccc34)c12`, the IC50 in assay [1] was found to be 47 nM; in assay [2], 12.7 nM; in assay [3] it was 124 nM; in assay [4], 35.6 nM. Besides, the inhibition constant Ki amounted to 3.8 nM in assay [2] and 9.5 nM in assay [4].
For the compound `COc1cc2c(cc1-c1c(C)noc1C)[nH]c1ncnc(-c3c(C)[nH]c4cnccc34)c12`, the IC50 in assay [1] is 13 nM; in assay [2], 25.9 nM; in assay [3], 127 nM; in assay [4], 10.8 nM. The Ki in assay [2] worked out at 9.1 nM; in assay [4], 4.2 nM.
For the compound `COc1cc2c(cc1-c1c(C)noc1C)[nH]c1ncnc(-c3cc[nH]c3)c12`, the IC50 came out at 253 nM in assay [1], 108 nM in assay [2], 612 nM in assay [3] and 165 nM in assay [4]. The Ki was found to be 30.6 nM in assay [2] and 51.9 nM in assay [4].
Take `COc1cc2c(cc1-c1c(C)noc1C)[nH]c1ncnc(-c3cnn4ccccc34)c12`: the IC50 in assay [1] is 13 nM; in assay [2] it was 26.5 nM; in assay [3] it was 139 nM; in assay [4], 48.7 nM. For the same compound, the Ki was 6.5 nM in assay [2] and 28 nM in assay [4].
As to `COc1cc2c(cc1-c1c(C)noc1C)[nH]c1nc(C)nc(-c3cc(C(F)(F)F)nc4ccccc34)c12`, the concentration for half-maximal inhibition (IC50) came out at 77 nM in assay [1], 92.7 nM in assay [2], 971 nM in assay [3] and 393 nM in assay [4]. Further, the Ki in assay [2] turned out to be 26.9 nM; in assay [4], 122 nM.
In the case of `COc1cc(-c2nc(C)nc3[nH]c4cc(-c5c(C)noc5C)c(OC)cc4c23)c2ccccc2n1`, the IC50 worked out at 69 nM in assay [1], 14.6 nM in assay [2], 243 nM in assay [3] and 73.1 nM in assay [4]. In addition, the inhibition constant (Ki) in assay [2] was 4.2 nM; in assay [4], 31.8 nM.
As to `COc1cc2c(cc1-c1c(C)noc1C)[nH]c1ncnc(N[C@H](C)c3ccccn3)c12`, the IC50 in assay [2] worked out at 26.4 nM; in assay [4], 39.2 nM. The Ki was found to be 10.4 nM in assay [2] and 12 nM in assay [4].
For the compound `COc1cc2c(cc1-c1c(C)noc1C)[nH]c1ncnc(Cl)c12`, in assay [2], the IC50 is 1760 nM and the Ki was 476 nM. Further, in assay [4], the IC50 was found to be 1130 nM and the Ki worked out at 387 nM.
For `COc1cc2c(cc1-c1c(C)noc1C)[nH]c1nc(C)nc(-c3cccc4cccnc34)c12`, the IC50 in assay [1] was 334 nM; in assay [2], 193 nM; in assay [4] it was 412 nM. For the same compound, the Ki in assay [2] came out at 58.2 nM; in assay [4], 129 nM.
Consider `COc1cc2c(cc1-c1c(C)noc1C)[nH]c1nc(C)nc(-c3cccc4ccncc34)c12`, for which the half-maximal inhibitory concentration (IC50) in assay [1] is greater than 1000 nM; in assay [2] it was 167 nM; in assay [3], 1140 nM; in assay [4] it was 316 nM. Also, the results for the Ki in assay [2] and in assay [4] were 52.3 nM and 78.6 nM, respectively.
`COc1cc2c(cc1-c1c(C)noc1C)[nH]c1ncnc(-c3c(C)nn(C)c3C)c12`: the half-maximal inhibitory concentration (IC50) in assay [1] was 95 nM; in assay [2], 89.7 nM; in assay [3] it was 193 nM; in assay [4], 40.9 nM. In addition, the results for the inhibitory constant (Ki) in assay [2] and in assay [4] were 31.2 nM and 18.5 nM, respectively.
Consider `COc1cc2c(cc1-c1c(C)noc1C)[nH]c1nc(C)nc(-c3cccc4ncccc34)c12`, for which the IC50 in assay [1] is 28 nM; in assay [2] it was 15.5 nM; in assay [3], 76 nM; in assay [4], 30.9 nM. Also, the results for the Ki in assay [2] and in assay [4] were 3.1 nM and 10.1 nM, respectively.
Take `COc1cc2c(cc1-c1c(C)noc1C)[nH]c1ncnc(-c3cnoc3)c12`: the IC50 in assay [2] was 1880 nM; in assay [4], 2060 nM. For the same compound, the results for the Ki in assay [2] and in assay [4] were 641 nM and 655 nM, respectively.

In general, IC50 refers to the point on the concentration scale where inhibition reaches its midpoint. What is called Ki is a dissociation constant, usually derived from enzyme kinetics or from competition with a known ligand.
